In ChEMBL document CHEMBL1157151, “Design and synthesis of N-(3,5-difluoro-4-hydroxyphenyl)benzenesulfonamides as aldose reductase inhibitors” (Bioorg Med Chem, 2008):

How the values were obtained:
Jejunum [1] = assay: Apparent permeability from mucosal to serosal side in Wistar rat jejunum; type: functional, tissue-based
Method in brief: (§1)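 Jejunum from starved male Wistar rats (250–320 g), 1 cm² exposed, in side-by-side diffusion chambers; 25 min preincubation. Donor: 0.479 mM compound, 10 µM fluorescein paracellular marker, glucose or mannitol in Ringer buffer, applied mucosal (M–S) or serosal (S–M). Acceptor sampled every 25 min to 175 min. Viability checked by PD, Isc, TEER. HPLC-UV 220 nm, fluorescein by fluorescence. Papp calculated.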

Jejunum [2] = assay: Apparent permeability from serosal to mucosal side in Wistar rat jejunum; type: functional, tissue-based; method in brief: as §1
Jejunum [3] = assay: Ratio of permeability from serosal to mucosal over mucosal to serosal side of the Wistar rat jejunum
[4] = target: Aldo-keto reductase family 1 member B1 (Rattus norvegicus, UniProt P07943); assay: Inhibition of aldose reductase in rat lenses
Method in brief: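 Activity read spectrophotometrically as NADPH oxidation. Five concentrations; IC50 by least-squares fit of linear portion of log(dose)–response curve; triplicate.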

[5] = DPPH radical scavenging activity; type: functional
Method in brief: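 Compound in ethanol mixed with ethanolic DPPH; final 0.2–0.0125 mM compound, 0.2 mM DPPH. Absorbance loss at 517 nm followed. IC50 from nine concentrations at 270 min steady state; EC50 = IC50/[DPPH]. Initial rate from linear absorbance decrease over first 30 s at equimolar 0.2 mM. Triplicate.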

[6] = Antioxidant activity assessed as inhibition of DOPC liposomes; type: functional
Method in brief: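 Unilamellar DOPC liposomes (final 0.8 mM) in 20 mM phosphate buffer pH 7.4 incubated with test compound (10–300 µM) and AAPH initiator (final 10 mM), 50 °C, 80 min. Lipid hydroperoxides extracted with CHCl₃/MeOH (2:1) containing BHT, measured by thiocyanate method at 500 nm against cumene hydroperoxide calibration. IC50 by least-squares fit of linear part of semilog % inhibition plot; triplicate.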

`CC(/C=C1\SC(=S)N(CC(=O)O)C1=O)=C\c1ccccc1` gave a permeability (Jejunum [1]) of 4.34 ×10⁻⁶ cm/s, a permeability (Jejunum [2]) of 10.9 ×10⁻⁶ cm/s and a Ratio (Jejunum [3]) of 2.5.
With `O=S(=O)(Nc1cc(F)c(O)c(F)c1)c1ccccc1` the IC50 [4] was 32.9 µM, the IC50 [5] was 49 µM and the IC50 [6] was 95.9 µM. It also gave a permeability (Jejunum [1]) of 6.34 ×10⁻⁶ cm/s, a permeability (Jejunum [2]) of 2.91 ×10⁻⁶ cm/s and a Ratio (Jejunum [3]) of 0.46.
`O=[N+]([O-])c1ccc(S(=O)(=O)Nc2cc(F)c(O)c(F)c2)cc1` showed an IC50 [4] of 44.4 µM.
`COc1ccc(S(=O)(=O)Nc2cc(F)c(O)c(F)c2)cc1` gave an IC50 [4] of 15.5 µM.
Compound `Cc1c(C)c2c(c(C)c1O)CCC(C)(C(=O)O)O2` (centres undefined) [TROLOX] has an IC50 [5] of 37 µM and an IC50 [6] of 93.5 µM.
Work on `Nc1ccc(S(=O)(=O)Nc2cc(F)c(O)c(F)c2)cc1` yielded an IC50 [4] of 14.1 µM.
